Measurements reported in ChEMBL document CHEMBL4000155, “Synthesis and Antileukemic Activities of Piperlongumine and HDAC Inhibitor Hybrids against Acute Myeloid Leukemia Cells” (J Med Chem, 2016).
Active and inactive are the calls of the source. The calls are words filed in the database; no cut-off is given here.

Assays:
U-937 [1] = test: Induction of cell death in p53 null human U937 cells at 1 to 4 uM after 24 hrs by annexin V-FITC/PI staining based flow cytometry; assay type: functional
Method in brief: (§1)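 Human U937 AML cells (p53 null) in RPMI 1640 with 10% FBS, 2 mM L-glutamine, penicillin/streptomycin, 37 °C, 5% CO2. Exposed 24 h to compound alone or with SAHA; vehicle DMSO < 0.1% v/v. Annexin V-FITC/PI staining and flow cytometry, reported as % Annexin V+ cells. Three independent experiments in triplicate; one representative shown. EC50 taken as concentration giving 50% Annexin V+ cells versus vehicle.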

MV4-11 = test: Antiproliferative activity against human MV4-11 cells after 72 hrs in presence of SAHA by MTT assay; assay type: functional, cell-based; conditions: MV4-11, 72 h
OCI-AML-3 = test: Antiproliferative activity against human OCI-AML3 cells after 72 hrs in presence of SAHA by MTT assay; assay type: functional, cell-based; conditions: OCI-AML-3, 72 h
Method in brief: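 AML cell lines grown in RPMI 1640 with 10% FBS (20% for MOLM-13), 2 mM L-glutamine and penicillin/streptomycin at 37 °C, 5% CO2. Ara-C-resistant HL-60 and CMK sublines came from stepwise cytarabine selection and were kept in 600 nM or 300 nM cytarabine respectively. Cells were treated 72 h. MTT 0.05 mg/mL, 3 h at 37 °C, DMSO solubilization, absorbance at 570 nm. IC50 given ± SEM.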

MOLM-13 = test: Induction of apoptosis in human MOLM13 cells harboring wild type p53/FLT3-ITD mutant at 2 uM after 24 hrs in presence of SAHA by annexin V-FITC/PI staining based flow cytometry; assay type: functional
Method in brief: (§2)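 Cells treated 24 h, single agents or SAHA+PL at 1:1 (each drug at the stated concentration). Annexin V-FITC/PI kit staining, then flow cytometry, reported as % Annexin V+ cells. Three independent experiments in triplicate, with data from one representative experiment. DMSO <0.1% vehicle control.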

U-937 [2] = test: Induction of cell death in p53 null human U937 cells assessed as combination index at 2 to 4 uM after 24 hrs in presence of SAHA by annexin V-FITC/PI staining based flow cytometry; assay type: functional
Method in brief: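 Cells given SAHA and PL alone or together at 1:1 ratio for 24 h, then Annexin V-FITC/PI staining and flow cytometry. Combination index computed from the % Annexin V+ data; CI < 1 synergistic, = 1 additive, > 1 antagonistic. Triplicates, three independent experiments.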

U-937 [3] = test: Effect on SAHA-induced DNA damage in p53 null human U937 cells assessed as decrease in Rad51 expression level by measuring ratio of Rad51 to beta-actin level at 2 uM after 24 hrs by Western blot analysis relative to control; assay type: functional
Method in brief: (§3)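 U937 cells treated 24 h, alone or PL+SAHA. Whole-cell lysates (protease/phosphatase inhibitors) immunoblotted for γH2AX, CHK1, RAD51, Bim and XIAP. Band densitometry normalised to β-actin, then expressed as fold change relative to the untreated control.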

U-937 [4] = test: Induction of apoptosis in p53 null human U937 cells at 1 uM after 24 hrs in presence of SAHA by annexin V-FITC/PI staining based flow cytometry; assay type: functional; method in brief: as §2
U-937 [5] = test: Effect on SAHA-induced DNA damage in p53 null human U937 cells assessed as increase in gammaH2AX expression level by measuring ratio of gammaH2AX to beta-actin level at 2 uM after 24 hrs by Western blot analysis relative to control; assay type: functional; method in brief: as §3
U-937 [6] = test: Induction of cell death in p53 null human U937 cells after 24 hrs by annexin V-FITC/PI staining based flow cytometry; assay type: functional; method in brief: as §1
MDA-MB-231 = test: Antiproliferative activity against human MDA-MB-231 cells after 24 hrs by MTT assay; assay type: functional, cell-based; conditions: MDA-MB-231, 24 h
U-937 [7] = test: Induction of DNA damage in p53 null human U937 cells assessed as decrease in Rad51 expression level by measuring ratio of Rad51 to beta-actin level at 2 uM after 24 hrs by Western blot analysis relative to control; assay type: functional; method in brief: as §3
U-937 [8] = test: Induction of apoptosis in p53 null human U937 cells at 0.5 uM after 24 hrs by annexin V-FITC/PI staining based flow cytometry; assay type: functional; method in brief: as §2

IC50 (MV4-11) [nM]	IC50 (OCI-AML-3) [nM]	IC50 (MDA-MB-231) [nM]	Structure (SMILES)	Activity (U-937 [1])	Activity (MOLM-13) [%]	CI (U-937 [2])	Ratio (U-937 [3])	Activity (U-937 [4]) [%]	Ratio (U-937 [5])	Activity (U-937 [6])	Ratio (U-937 [7])	Activity (U-937 [8])
289	1110	–	COc1cc(/C=C/C(=O)N2CCC=CC2=O)cc(OC)c1OC [PIPLARTINE]	Active	53.6	<0.9	0.9	6.2	4.1	–	–	–
–	–	382	COc1cc(/C=C/C(=O)N2CCC=CC2=O)cc(OC)c1OCCCCCCC(=O)NO	–	–	–	–	–	–	Dose-dependent effect	0.9	inactive
